# Source: PubChem (several laboratories)
# Rin1-Abl PPI inh = human Rin1-Abl interaction inhibition; TR-FRET Rin1/Abl binding, biochemical; inhibition, % at 7.35 µM; 360,000 compounds, 0.4% hits; AID 588664; in the data active = inhibition above about 5%, passing the limit was not always enough
# PREPL inhibitor = human PREPL enzyme inhibition. 320,000 compounds, 0.68% hits. inhibition, % at 5.96 µM. AID 2751. Q4J6C6. recombinant PREPL, fluorescence polarization activity-based probe;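 also: 0% = enzyme with DMSO and 100% = wells lacking enzyme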
# RBBP9 inhibitor = inhibitors of human serine hydrolase RBBP9; O75884; inhibition, % at 7.94 µM; AID 1515; 220,000 compounds, 0.2% hits; recombinant RBBP9, FP-Rh probe fluorescence polarization;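 active = inhibition above the campaign mean of all tested compounds plus 3 SD, cut at about 14% in these data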;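 also: plate controls were DMSO wells with RBBP9 for no effect and wells lacking RBBP9 protein for full effect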
#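 System: RBBP9 protein | Quantity: 2.5 µM RBBP9 dispensing solution, before mixing | Reagent: FP-Rh probe, 375 nM dispensing solution | Timing: Enzyme-compound preincubation 30 min, then probe labeling 45 min, 25 °C | Measured by: Fluorescence polarization | Read-out: % inhibition | Replication: One well per compound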
# SUMO HTRF inh = inhibitors of human SUMOylation (UBC9); 290,000 compounds, 0.36% hits; inhibition, % at 35 µM; AID 2006; HTRF SUMOylation assay, SAE1/SAE2 + UBC9, in vitro; in the data active = inhibition above about 50%, passing the limit was not always enough
# ALR H2O2 inh = human ALR oxidase inhibition via reduced H2O2; 290,000 compounds, 3.8% hits; inhibition, % (no concentration beside the values); purified ALR, DTT oxidation, H2O2 HRP-luminol luminescence; AID 485317; P55789;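 active = mean replicate inhibition above about 79%, with every replicate also reaching it, limit read from the data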
# Target sequence (P55789 whole entry, looked up): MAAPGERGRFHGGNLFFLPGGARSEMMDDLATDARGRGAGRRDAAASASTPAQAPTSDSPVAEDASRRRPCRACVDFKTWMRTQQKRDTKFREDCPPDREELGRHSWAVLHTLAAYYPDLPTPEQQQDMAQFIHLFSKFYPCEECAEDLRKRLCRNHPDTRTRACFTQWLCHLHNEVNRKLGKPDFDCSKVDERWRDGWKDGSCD
# UBC13 inh = blocks human UBC13 polyubiquitin chain formation | AID 485273 | inhibition, % at 20 µM | 330,000 compounds, 0.47% hits | TR-FRET; in the data active = inhibition above about 45%, passing the limit was not always enough
# Target sequence (P61088 whole entry, looked up): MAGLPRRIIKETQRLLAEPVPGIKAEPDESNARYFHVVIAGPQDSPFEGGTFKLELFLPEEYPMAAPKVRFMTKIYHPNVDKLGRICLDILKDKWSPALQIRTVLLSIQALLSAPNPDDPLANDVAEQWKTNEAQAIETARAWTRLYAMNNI
# PREPL confirm = human PREPL inhibition, confirmation; shares compounds with PREPL inhibitor; recombinant PREPL, fluorescence polarization activity probe; inhibition, % at 5.96 µM; 2,000 compounds, 67% hits;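 also: 0% = protein with DMSO and 100% = wells lacking protein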
# The depositor's hits bear a star; / = no result given. Sampled rows, rich in hits. Any-hit rate of the full collection: about 4.3%. Rule as the data show it, unless noted: active = inhibition above about 43%; inactive = the rest.
SMILES,Rin1-Abl PPI inh,PREPL inhibitor,RBBP9 inhibitor,SUMO HTRF inh,ALR H2O2 inh,UBC13 inh,PREPL confirm
O=C(COC(=O)CCc1c[nH]c2ccccc12)Nc1cc([N+](=O)[O-])ccc1Cl,4,46*,3,-18,-9,18,43
CCC1(c2ccccc2)NC(=O)N(CC(=O)NCC2COc3ccccc3O2)C1=O (centres undefined),0,/,/,/,/,1,/
CCOC(=O)c1ccc(NC(=O)CN2C(=O)NC3(CCCCCCC3)C2=O)cc1,7,-1,/,/,16,5,/
O=C(CCN1CCCCCC1)Nc1ccc2c(c1)OCCO2,-1,45*,-9,-8,45,2,12
CC1CC(C)CN(C(=O)c2ccc3c(c2NCCO)C(=O)c2ccccc2C3=O)C1 (centres undefined),-12,56*,-6,-39,/,-263,58*
COc1ccc2c(c1)CC1c3c(cc4c(c3-2)OCO4)CC[N+]1(C)[O-] (centres undefined),1,55*,/,14,-47,-42,20
Cc1c(CCOC(=O)c2cccc([N+](=O)[O-])c2)sc[n+]1CC(=O)c1ccccc1,0,51*,-13,12,39,11,21
O=C(O)c1cccc(COc2ccccc2Cl)c1,2,16,/,-6,-2,0,/
Cc1ccc(OCC(O)Cn2c(=N)n(CCN3CCOCC3)c3ccccc32)cc1 (centres undefined),2,45*,-7,-25,-6,2,34
c1ccc(CNc2nc(-c3ccccn3)nc3ccccc23)cc1,2,67*,/,-62,68,11,64*
Cc1cc(N2CCCC2)c(C)cc1C=O,-7,21,-4,8,/,-2,/
O=C(COc1ccc(Cl)cc1Cl)NC(=S)Nc1ccccc1C(=O)O,/,-6,-10,16,1,9,/
COc1cc(OC)c(NC(=O)CN(C)S(=O)(=O)c2ccc(-c3ccc(=O)[nH]n3)s2)cc1Cl,-4,-7,/,28,-12,-23,/
O=C(Nc1ccc(Br)cc1F)c1nc[nH]c1C(=O)N1CCc2ccccc2C1,2,/,/,/,/,/,/
COc1cc2c(cc1OC)C(Cc1ccc(O)c(Oc3ccc(C[C@H]4c5cc(OC)c(OC)cc5CCN4C)cc3)c1)N(C)CC2 (some centres undefined),/,45*,/,/,7,26,52*
COC(=O)CCC(=O)OC1(C)C(=O)C2=CN(C3CC3)C(c3ccc(OC)cc3)=CC2=C(Br)C1=O (centres undefined),2,75*,/,/,-12,-58,69*
CC(Sc1ccccc1)C(=O)NCCc1ccccc1 (centres undefined),-2,-3,/,-2,1,3,/
CC(C)(C)[C@H]1COC(=O)[C@H](Cc2ccc(F)cc2)CC/C=C/C[C@@H](CC(=O)N[C@H](CO)Cc2ccccc2)C(=O)N1,9,46*,/,/,1,-6,49*
Clc1ccc(Br)c(-c2nc3ccccc3[nH]2)c1,-27,/,/,/,/,/,/
O=C1NC(=S)N/C1=C/c1cccc([N+](=O)[O-])c1,3,-5,-6,25,1,-3,/
COc1ccc(C2c3ccc4ccccc4c3Oc3ncn(CCN4CCOCC4)c(=N)c32)cc1OC (centres undefined),0,46*,-9,15,-33,-2,36
CCCCC(CC)CNC(=O)C1CC=CCC1C(=O)O (centres undefined),3,0,-4,-9,1,3,/
CCN(CC)CCN(C(=O)c1ccc2c(c1)CCCC2)c1nc2cc(OC)c(OC)cc2s1,-6,49*,/,-13,-9,32,34
CCC(C)c1ccc(NC(=O)Nc2cnccn2)cc1 (centres undefined),-2,5,/,-9,-7,-2,/
Cc1ccccc1Oc1ccc2c(c1)[C@@H]1C[C@H]3[C@@H](C(=O)N1CC2)[C@H](C)ON3C,2,/,/,/,/,/,/
C[n+]1c(-c2ccccc2)sc([S-])c1-c1ccccc1,-1,57*,/,/,-3,1,69*
Cc1cccc(C)c1NC(=O)c1cc(S(=O)(=O)N2CCOCC2)cn1C,5,2,/,-2,-10,1,/
